Columns and labels:
[1] = biological target: Serine/threonine-protein kinase 17A (Homo sapiens) (UniProt Q9UEE5); test: Inhibition of full length recombinant GST-tagged human DRAK1 expressed in baculovirus expression system at 1 uM by FRET assay relative to control
[2] = biological target: Serine/threonine-protein kinase PLK2 (Homo sapiens) (UniProt Q9NYY3); test: Inhibition of full length recombinant GST-tagged human PLK2 expressed in baculovirus expression system at 1 uM by FRET assay relative to control
[3] = biological target: Macrophage-stimulating protein receptor (Homo sapiens) (UniProt Q04912); test: Inhibition of recombinant GST-tagged human Ron cytoplasmic domain ([…] to 1400 residues) expressed in baculovirus expression system at 1 uM by FRET assay relative to control
Sequence of Macrophage-stimulating protein receptor (Homo sapiens) (Q04912 25-304 limits assumed): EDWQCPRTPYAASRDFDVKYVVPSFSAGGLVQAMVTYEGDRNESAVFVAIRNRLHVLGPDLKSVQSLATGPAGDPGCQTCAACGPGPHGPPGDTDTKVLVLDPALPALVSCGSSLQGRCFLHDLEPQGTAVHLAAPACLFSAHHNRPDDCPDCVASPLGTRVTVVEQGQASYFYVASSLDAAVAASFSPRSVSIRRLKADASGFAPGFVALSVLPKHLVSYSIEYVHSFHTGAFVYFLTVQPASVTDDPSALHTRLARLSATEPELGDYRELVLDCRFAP
Sequence of Macrophage-stimulating protein receptor (Homo sapiens) (Q04912 310-1400 limits assumed): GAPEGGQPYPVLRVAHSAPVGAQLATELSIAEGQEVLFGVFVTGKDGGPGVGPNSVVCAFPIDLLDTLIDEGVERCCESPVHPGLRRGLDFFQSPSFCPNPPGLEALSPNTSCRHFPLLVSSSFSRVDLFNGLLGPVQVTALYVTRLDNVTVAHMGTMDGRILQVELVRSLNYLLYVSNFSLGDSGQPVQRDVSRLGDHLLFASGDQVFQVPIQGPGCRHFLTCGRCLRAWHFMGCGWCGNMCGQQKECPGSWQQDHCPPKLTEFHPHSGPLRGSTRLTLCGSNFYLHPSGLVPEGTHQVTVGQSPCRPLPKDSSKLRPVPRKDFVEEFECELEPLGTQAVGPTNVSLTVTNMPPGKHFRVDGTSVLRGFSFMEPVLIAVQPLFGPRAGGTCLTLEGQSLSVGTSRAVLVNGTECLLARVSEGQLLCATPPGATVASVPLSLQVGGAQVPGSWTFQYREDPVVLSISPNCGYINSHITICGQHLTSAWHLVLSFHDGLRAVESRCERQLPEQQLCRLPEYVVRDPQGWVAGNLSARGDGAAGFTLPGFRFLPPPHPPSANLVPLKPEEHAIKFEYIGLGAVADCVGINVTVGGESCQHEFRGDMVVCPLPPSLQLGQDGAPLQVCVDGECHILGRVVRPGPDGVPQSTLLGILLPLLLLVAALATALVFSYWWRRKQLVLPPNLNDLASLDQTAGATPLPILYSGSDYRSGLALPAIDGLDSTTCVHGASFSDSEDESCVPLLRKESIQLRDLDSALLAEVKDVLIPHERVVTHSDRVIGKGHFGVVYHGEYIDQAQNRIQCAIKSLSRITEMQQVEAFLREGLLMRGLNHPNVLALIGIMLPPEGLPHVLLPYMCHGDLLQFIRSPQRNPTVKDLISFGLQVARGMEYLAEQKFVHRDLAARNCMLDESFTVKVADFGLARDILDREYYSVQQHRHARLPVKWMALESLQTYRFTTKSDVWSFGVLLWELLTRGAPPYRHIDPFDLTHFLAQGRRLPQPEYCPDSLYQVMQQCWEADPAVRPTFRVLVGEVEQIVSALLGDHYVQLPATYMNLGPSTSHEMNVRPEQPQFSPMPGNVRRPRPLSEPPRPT
In short: (§1)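 Single-point screen at 1 μM compound in a 220-kinase panel run by Life Technologies (SelectScreen). Z′-LYTE format: phosphorylation of a labeled peptide substrate read by FRET. Values are reported as percent inhibition.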

[4] = biological target: Proto-oncogene tyrosine-protein kinase ROS (Homo sapiens) (UniProt P08922); test: Inhibition of recombinant GST-tagged human Ros cytoplasmic domain expressed in baculovirus expression system at 1 uM by FRET assay relative to control; in short: as §1
[5] = biological target: Dual specificity mitogen-activated protein kinase kinase 3 (Homo sapiens) (UniProt P46734); test: Inhibition of recombinant full length GST-tagged human MEK3 expressed in baculovirus expression system at 1 uM by FRET assay relative to control
Sequence of Dual specificity mitogen-activated protein kinase kinase 3 (Homo sapiens) (P46734 whole entry): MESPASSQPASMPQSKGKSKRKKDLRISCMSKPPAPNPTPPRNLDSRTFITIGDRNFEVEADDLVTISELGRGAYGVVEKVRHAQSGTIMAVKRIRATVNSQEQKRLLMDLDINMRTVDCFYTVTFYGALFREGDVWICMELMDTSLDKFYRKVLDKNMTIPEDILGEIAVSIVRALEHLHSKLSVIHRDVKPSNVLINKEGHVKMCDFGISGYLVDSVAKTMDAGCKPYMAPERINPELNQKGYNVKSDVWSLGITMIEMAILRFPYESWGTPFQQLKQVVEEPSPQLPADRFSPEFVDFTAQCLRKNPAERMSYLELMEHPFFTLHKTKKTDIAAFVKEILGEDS
In short: (§2)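 Single-concentration screen at 1 μM in Life Technologies SelectScreen, across a 220-kinase panel. Z′-LYTE format measures phosphorylation of a labeled peptide by FRET. Results are reported as percent inhibition.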

[6] = biological target: Insulin-like growth factor 1 receptor (Homo sapiens) (UniProt P08069); test: Inhibition of recombinant His-tagged human IGF1R cytoplasmic domain (960 to 1397 residues) expressed in baculovirus expression system at 1 uM by FRET relative to control; in short: as §1
Sequence of Insulin-like growth factor 1 receptor (Homo sapiens) (P08069 31-736 limits assumed): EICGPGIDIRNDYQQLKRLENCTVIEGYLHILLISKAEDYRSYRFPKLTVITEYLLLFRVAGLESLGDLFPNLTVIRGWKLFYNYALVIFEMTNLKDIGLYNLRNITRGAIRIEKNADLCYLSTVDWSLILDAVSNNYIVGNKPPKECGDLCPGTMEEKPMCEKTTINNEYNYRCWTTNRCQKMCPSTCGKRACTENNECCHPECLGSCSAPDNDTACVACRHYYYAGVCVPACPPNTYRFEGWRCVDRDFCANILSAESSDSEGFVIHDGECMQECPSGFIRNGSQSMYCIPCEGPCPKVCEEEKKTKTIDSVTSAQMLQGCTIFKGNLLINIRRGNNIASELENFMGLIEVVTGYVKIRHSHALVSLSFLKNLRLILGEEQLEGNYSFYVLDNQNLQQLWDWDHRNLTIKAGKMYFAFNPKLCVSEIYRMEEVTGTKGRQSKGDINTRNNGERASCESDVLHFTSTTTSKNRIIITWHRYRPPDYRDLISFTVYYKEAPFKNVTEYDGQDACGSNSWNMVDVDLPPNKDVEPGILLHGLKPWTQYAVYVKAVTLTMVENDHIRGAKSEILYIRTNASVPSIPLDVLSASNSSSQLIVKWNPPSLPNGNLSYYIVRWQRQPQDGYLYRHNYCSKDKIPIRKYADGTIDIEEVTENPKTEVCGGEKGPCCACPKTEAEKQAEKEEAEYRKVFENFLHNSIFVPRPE
Sequence of Insulin-like growth factor 1 receptor (Homo sapiens) (P08069 741-1367 limits assumed): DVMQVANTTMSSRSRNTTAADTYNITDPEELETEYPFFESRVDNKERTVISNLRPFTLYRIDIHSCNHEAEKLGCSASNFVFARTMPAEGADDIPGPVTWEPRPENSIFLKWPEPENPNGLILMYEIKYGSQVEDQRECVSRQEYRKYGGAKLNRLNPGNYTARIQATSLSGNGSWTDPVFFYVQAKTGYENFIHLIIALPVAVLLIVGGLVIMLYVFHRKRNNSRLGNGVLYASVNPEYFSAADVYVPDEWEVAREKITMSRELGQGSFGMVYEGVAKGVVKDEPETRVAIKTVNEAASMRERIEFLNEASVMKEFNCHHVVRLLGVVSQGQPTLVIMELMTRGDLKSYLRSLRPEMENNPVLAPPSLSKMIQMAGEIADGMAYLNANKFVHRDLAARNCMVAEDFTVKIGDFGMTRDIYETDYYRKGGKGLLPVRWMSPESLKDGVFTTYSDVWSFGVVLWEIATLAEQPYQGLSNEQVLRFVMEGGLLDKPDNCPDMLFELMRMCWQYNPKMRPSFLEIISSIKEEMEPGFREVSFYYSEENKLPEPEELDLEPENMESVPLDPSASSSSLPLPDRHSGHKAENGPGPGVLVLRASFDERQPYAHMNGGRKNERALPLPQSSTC

[7] = biological target: Calcium/calmodulin-dependent protein kinase type II subunit beta (Homo sapiens) (UniProt Q13554); test: Inhibition of recombinant full length His-tagged human CaMK2beta expressed in baculovirus expression system at 1 uM by FRET assay relative to control
[8] = biological target: Calcium/calmodulin-dependent protein kinase kinase 1 (Homo sapiens) (UniProt Q8N5S9); test: Inhibition of recombinant full length His-tagged human CAMKK1 expressed in baculovirus expression system at 1 uM by FRET assay relative to control
[9] = biological target: Serine/threonine-protein kinase PAK 4 (Homo sapiens, UniProt O96013); test: Inhibition of recombinant GST-tagged human PAK4 catalytic domain expressed in baculovirus expression system at 1 uM by FRET assay relative to control; in short: as §1
Sequence of Serine/threonine-protein kinase PAK 4 (O96013 whole entry, looked up, the tested form may be a part): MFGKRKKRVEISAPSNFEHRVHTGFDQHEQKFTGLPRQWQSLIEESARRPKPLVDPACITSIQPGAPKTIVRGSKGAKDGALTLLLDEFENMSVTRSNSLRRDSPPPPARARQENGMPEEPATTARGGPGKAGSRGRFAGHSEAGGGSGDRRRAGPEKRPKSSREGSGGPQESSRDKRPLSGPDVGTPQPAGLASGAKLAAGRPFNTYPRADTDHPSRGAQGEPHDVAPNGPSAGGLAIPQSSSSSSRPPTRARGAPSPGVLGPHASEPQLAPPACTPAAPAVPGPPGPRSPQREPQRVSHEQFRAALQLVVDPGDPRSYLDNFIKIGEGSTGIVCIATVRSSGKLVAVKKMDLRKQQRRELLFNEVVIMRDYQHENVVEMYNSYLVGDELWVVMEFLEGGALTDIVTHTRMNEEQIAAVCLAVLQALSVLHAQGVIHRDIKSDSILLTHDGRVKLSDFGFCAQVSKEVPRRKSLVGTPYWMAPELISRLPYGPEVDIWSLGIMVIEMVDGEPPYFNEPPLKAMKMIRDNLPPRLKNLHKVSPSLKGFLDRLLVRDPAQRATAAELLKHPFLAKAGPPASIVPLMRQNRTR

[10] = biological target: Activin receptor type-1B (Homo sapiens) (UniProt P36896); test: Inhibition of recombinant GST-tagged human ACVR1B catalytic domain (150 to 505 residues) expressed in baculovirus expression system at 1 uM by FRET assay relative to control
[11] = biological target: Mitogen-activated protein kinase kinase kinase 20 (Homo sapiens) (UniProt Q9NYL2); test: Inhibition of recombinant N-terminal full length GST-tagged human ZAK expressed in baculovirus expression system at 1 uM by FRET assay relative to control; in short: as §2
[12] = biological target: Adenosine receptor A1 (Homo sapiens) (UniProt P30542); test: Binding affinity to recombinant human A1 adenosine receptor at 10 uM relative to control
In short: (§3)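 Broad radioligand-binding and enzyme screening panel covering 42 targets (biogenic amine and neuropeptide receptors, ion channels, neurotransmitter transporters, acetylcholinesterase). Single test concentration of 10 μM. Results expressed as binding relative to control, with a hit defined as >50% of control.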

[13] = biological target: Serine/threonine-protein kinase Chk1 (Homo sapiens) (UniProt O14757); test: Inhibition of recombinant full length His-tagged human CHK1 expressed in baculovirus expression system at 1 uM by FRET assay relative to control
[14] = biological target: Serine/threonine-protein kinase DCLK2 (Homo sapiens) (UniProt Q8N568); test: Inhibition of full length recombinant GST-tagged human DCAMKL2 expressed in baculovirus expression system at 1 uM by FRET assay relative to control
[15] = biological target: Serine/threonine-protein kinase Nek4 (Homo sapiens) (UniProt P51957); test: Inhibition of recombinant full length GST-tagged human NEK4 expressed in baculovirus expression system at 1 uM by FRET assay relative to control; in short: as §2
[16] = biological target: Gamma-aminobutyric acid type B receptor subunit 1 (Homo sapiens) (UniProt Q9UBS5); test: Binding affinity to GABA-B1b (unknown origin) at 10 uM relative to control; in short: as §3
[17] = system: Epidermal growth factor receptor (Homo sapiens), P00533 [L858R,T790M]; test: Inhibition of recombinant GST-tagged human EGFR cytoplasmic domain (668 to 1210 residues) T790M/L858R double mutant expressed in baculovirus expression system at 1 uM by FRET assay relative to control
In short: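 Part of a 220-kinase panel run at a single concentration of 1 μM. Z′-LYTE format: phosphorylation of a labelled peptide read by FRET. Values reported as percent inhibition.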

[18] = biological target: Vascular endothelial growth factor receptor 3 (Homo sapiens) (UniProt P35916); test: Inhibition of recombinant GST-tagged human FLT4 cytoplasmic domain expressed in baculovirus expression system at 1 uM by FRET assay relative to control; in short: as §1
Sequence of Vascular endothelial growth factor receptor 3 (Homo sapiens) (P35916 whole entry, the tested form may be a part): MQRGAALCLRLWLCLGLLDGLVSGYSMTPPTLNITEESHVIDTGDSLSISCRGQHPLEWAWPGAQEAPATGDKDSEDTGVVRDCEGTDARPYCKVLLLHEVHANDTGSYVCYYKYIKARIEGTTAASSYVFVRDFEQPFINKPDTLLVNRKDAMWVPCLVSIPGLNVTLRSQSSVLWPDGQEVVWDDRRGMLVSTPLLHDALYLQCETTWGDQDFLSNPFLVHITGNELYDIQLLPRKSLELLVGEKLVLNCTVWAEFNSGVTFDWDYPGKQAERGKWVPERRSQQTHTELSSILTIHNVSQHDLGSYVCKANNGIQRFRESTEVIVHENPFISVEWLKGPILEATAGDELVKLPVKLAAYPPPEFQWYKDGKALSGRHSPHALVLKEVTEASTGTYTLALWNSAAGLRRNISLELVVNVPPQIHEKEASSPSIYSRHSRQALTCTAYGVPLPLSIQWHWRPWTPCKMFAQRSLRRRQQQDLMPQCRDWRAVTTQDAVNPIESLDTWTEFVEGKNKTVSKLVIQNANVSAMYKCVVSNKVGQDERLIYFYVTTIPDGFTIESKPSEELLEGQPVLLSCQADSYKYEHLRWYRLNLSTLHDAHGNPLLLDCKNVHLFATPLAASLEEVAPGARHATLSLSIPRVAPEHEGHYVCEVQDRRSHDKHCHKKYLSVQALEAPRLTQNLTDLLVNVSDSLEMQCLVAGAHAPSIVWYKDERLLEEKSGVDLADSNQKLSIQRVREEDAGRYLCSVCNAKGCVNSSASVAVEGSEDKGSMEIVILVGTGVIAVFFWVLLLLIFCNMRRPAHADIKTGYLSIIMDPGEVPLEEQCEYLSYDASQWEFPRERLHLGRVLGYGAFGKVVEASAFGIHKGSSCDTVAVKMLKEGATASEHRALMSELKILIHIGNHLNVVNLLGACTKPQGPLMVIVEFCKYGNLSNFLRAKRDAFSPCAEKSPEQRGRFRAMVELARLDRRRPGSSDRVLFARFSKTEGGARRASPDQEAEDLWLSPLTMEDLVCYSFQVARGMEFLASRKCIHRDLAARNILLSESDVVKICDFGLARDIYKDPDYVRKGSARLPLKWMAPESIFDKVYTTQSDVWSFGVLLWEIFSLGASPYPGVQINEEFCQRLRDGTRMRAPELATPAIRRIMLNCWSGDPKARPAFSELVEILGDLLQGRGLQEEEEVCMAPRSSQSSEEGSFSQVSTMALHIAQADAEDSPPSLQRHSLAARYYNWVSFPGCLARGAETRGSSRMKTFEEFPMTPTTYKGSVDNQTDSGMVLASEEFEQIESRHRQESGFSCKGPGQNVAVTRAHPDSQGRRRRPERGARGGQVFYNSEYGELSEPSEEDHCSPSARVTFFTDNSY

[19] = biological target: G protein-coupled receptor kinase 6 (Homo sapiens) (UniProt P43250); test: Inhibition of recombinant full length GST-tagged human GRK6 expressed in baculovirus expression system at 1 uM by FRET relative to control; in short: as §2
[20] = biological target: Death-associated protein kinase 1 (Homo sapiens) (UniProt P53355); test: Inhibition of recombinant N-terminal GST-tagged human DAPK1 (1 to 363 residues) expressed in baculovirus expression system at 1 uM by FRET assay relative to control; in short: as §2
[21] = biological target: Phosphatidylinositol 4,5-bisphosphate 3-kinase catalytic subunit alpha isoform (Homo sapiens) (UniProt P42336); test: Inhibition of PI3KA (unknown origin) at 1 uM by FRET assay relative to control
[22] = biological target: 5-hydroxytryptamine receptor 2B (Homo sapiens) (UniProt P41595); test: Binding affinity to 5HT2B receptor (unknown origin) receptor at 10 uM relative to control; in short: as §3
[23] = biological target: 5'-AMP-activated protein kinase catalytic subunit alpha-1 (Homo sapiens) (UniProt Q13131); test: Inhibition of PRKAA1 (unknown origin) at 1 uM by FRET assay relative to control
[24] = biological target: STE20-like serine/threonine-protein kinase (Homo sapiens) (UniProt Q9H2G2); test: Inhibition of recombinant full length GST-tagged human SLK expressed in baculovirus expression system at 1 uM by FRET assay relative to control; in short: as §2
[25] = biological target: GABA-A receptor; alpha-1/beta-2/gamma-2 (Homo sapiens) (UniProt P14867+P47870+P18507); test: Binding affinity to GABA-A alpha1beta2gamma2 receptor (unknown origin) at 10 uM relative to control; format: protein-complex assay; in short: as §3

SMILES	inhibition [1]	inhibition [2]	inhibition [3]	inhibition [4]	inhibition [5]	inhibition [6]	inhibition [7]	inhibition [8]	inhibition [9]	inhibition [10]	inhibition [11]	Activity [12]	inhibition [13]	inhibition [14]	inhibition [15]	Activity [16]	inhibition [17]	inhibition [18]	inhibition [19]	inhibition [20]	also measured
CC(C)n1nc(-c2cnc(N)c(OC(F)(F)F)c2)cc1[C@H]1[C@@H]2CN(C3COC3)C[C@@H]21	5.2%	17.3%	5.9%	37%	3.6%	9.3%	10.6%	-7.5%	69.5%	-6.8%	2.5%	> 50%	4.4%	-1.6%	0.1%	> 50%	9.8%	22.1%	2.5%	-5.1%	inhibition [21]: -2.7%; Activity [22]: > 50%; inhibition [23]: 5%; inhibition [24]: 4.9%; Activity [25]: > 50%
Nc1ncc(-c2cc([C@H]3[C@@H]4CN(C5COC5)C[C@@H]43)n(CC3CC3)n2)cc1C(F)(F)F	7.5%	2.7%	0.6%	40.1%	-2.7%	13.8%	1.6%	-0.3%	40.5%	2.9%	1.4%	> 50%	2.9%	-0.8%	2.4%	> 50%	8.2%	44.6%	-4.2%	14%	inhibition [21]: -9.8%; Activity [22]: > 50%; inhibition [23]: 3.3%; inhibition [24]: 4.8%; Activity [25]: > 50%
